Legend:
[1] = Intrinsic clearance in human liver microsomes; assay type: ADME; settings: read-out: CLH
[2] = Plasma protein binding in human; assay type: ADME, cell-free; settings: for fraction unbound: read-out: PPB (converted)
[3] = target: Muscarinic acetylcholine receptor M3 (Homo sapiens, UniProt P20309); test: Displacement of [3H]NMS from recombinant human M3 receptor expressed in CHO-K1 cells after 16 hrs by SPA method; assay type: cell-based
In short: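 Nonspecific binding defined with atropine 1 µM; eight total-binding replicates per plate. Incubated at room temperature at least 16 h to equilibrium before counting; n ≥ 2.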

[4] = target: Muscarinic acetylcholine receptor M3 (Cavia porcellus, UniProt Q8VH26); test: Antagonist activity at M3 receptor in Dunkin-Hartley guinea pig trachea assessed as inhibition of methacholine-induced airway smooth muscle contraction after 1 to 4 hrs; settings: read-out: pA2 (converted)
Muscarinic acetylcholine receptor M3 (Cavia porcellus, UniProt Q8VH26), sequence (Q8VH26 whole entry): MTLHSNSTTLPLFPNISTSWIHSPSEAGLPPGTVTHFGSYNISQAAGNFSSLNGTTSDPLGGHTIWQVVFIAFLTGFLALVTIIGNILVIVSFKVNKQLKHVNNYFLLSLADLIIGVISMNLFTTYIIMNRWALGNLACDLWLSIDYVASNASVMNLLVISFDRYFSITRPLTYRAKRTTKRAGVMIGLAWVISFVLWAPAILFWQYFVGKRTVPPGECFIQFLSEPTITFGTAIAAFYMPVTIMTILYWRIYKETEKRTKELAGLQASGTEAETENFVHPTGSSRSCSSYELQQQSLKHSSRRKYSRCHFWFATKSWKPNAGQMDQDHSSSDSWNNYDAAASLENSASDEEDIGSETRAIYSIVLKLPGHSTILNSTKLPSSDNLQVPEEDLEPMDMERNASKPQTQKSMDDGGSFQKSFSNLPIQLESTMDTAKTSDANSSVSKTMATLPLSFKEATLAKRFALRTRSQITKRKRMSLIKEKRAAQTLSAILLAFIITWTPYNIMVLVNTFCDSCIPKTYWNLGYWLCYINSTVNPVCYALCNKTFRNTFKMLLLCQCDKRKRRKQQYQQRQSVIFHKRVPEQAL
In short: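 Isolated guinea pig tracheal rings equilibrated 1 h, re-tensioned to 1 g, primed with methacholine, then a cumulative methacholine curve (3 × 10^-9 to 3 × 10^-5 M). Vehicle or compound equilibrated 1 or 4 h before a second curve (3 × 10^-9 to 1 × 10^-3 M final). Isometric force as % of curve-1 maximum. pA2 calculated from vehicle and test A50 values; n = 2.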

[5] = Half life in guinea pig lung administered via intratracheal instillation at 1 ug/kg by HPLC-MS analysis; assay type: ADME, tissue-based, Cavia porcellus; settings: inhaled or intranasal, 0.001 mg/kg
In short: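 Halothane-anaesthetised guinea pigs given 1 μg/kg by intratracheal instillation. Lungs collected at 0.25-24 h after barbiturate overdose, homogenised in phosphate buffer and added to ice-cold methanol. Supernatant analysed by mass spectrometry/HPLC.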

[6] = test system: Cavia porcellus; test: Toxicity in guinea pig assessed as reduction of pilocarpine-induced salivation administered via intranasal administered for 4 hrs followed by pilocarpine challenge measured every 5 mins for 15 mins; assay type: organism-based
In short: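 Compound or vehicle given intranasally under halothane. At 4 h, animals were anaesthetised with urethane and the mouth dried with gauze for 5 min. Baseline saliva taken on a pre-weighed pad over 5 min. Pilocarpine 0.6 mg/kg given subcutaneously, then pads replaced every 5 min for 15 min and saliva quantified by pad weight gain.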

Muscarinic acetylcholine receptor M3 (Homo sapiens, UniProt P20309), sequence (P20309 whole entry): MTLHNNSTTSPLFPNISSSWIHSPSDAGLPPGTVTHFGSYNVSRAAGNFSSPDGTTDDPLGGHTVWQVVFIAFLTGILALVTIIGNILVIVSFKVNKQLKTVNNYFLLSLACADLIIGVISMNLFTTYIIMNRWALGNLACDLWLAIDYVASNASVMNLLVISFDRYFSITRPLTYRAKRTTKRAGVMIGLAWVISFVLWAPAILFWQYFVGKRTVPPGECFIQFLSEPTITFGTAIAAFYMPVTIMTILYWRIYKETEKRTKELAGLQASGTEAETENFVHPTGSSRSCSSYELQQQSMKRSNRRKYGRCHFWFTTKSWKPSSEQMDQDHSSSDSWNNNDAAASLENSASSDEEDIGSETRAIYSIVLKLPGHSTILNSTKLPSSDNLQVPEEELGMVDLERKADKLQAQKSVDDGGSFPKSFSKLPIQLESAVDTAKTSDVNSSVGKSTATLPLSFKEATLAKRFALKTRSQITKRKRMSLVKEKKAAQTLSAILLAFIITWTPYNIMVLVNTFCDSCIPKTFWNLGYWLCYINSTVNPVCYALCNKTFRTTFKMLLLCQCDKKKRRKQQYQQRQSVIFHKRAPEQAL

Row | Compound | microsomal CLint [1] [µL/min/mg] | PPB [2] | fraction unbound [2] | IC50 [3] [nM] | Kb [4] [nM] | half-life [5] [h] | EC50 [6] [µg/kg]
1 | O=C(O[C@H]1C[N+]2(CCCOc3ccccc3)CCC1CC2)C(O)(c1cccs1)c1cccs1.[Br-] [ACLIDINIUM BROMIDE] | > 145 | ND(Unstable) |  |  |  |  | 
2 | C[N+]12CCC(CC1)[C@@H](OC(=O)C1(C3=CC=CC3)CCCCCC1)C2 | 34 |  | 0.27 | 2.51 |  |  | 
3 | O=C(O[C@H]1C[N+]2(Cc3ccc(F)c(F)c3)CCC1CC2)C1(C2=CC=CC2)CCCCCC1 | 55 |  |  | 39.8 |  |  | 
4 | CC(C)(C)c1cc(NC(=O)C[N+]23CCC(CC2)[C@@H](OC(=O)C2(C4=CC=CC4)CCCCCC2)C3)no1 |  |  |  | 10 |  |  | 
5 | O=C(C[N+]12CCC(CC1)[C@@H](OC(=O)C1(C3=CC=CC3)CCCCCC1)C2)Nc1cc[nH]n1 | 37 |  | 0.05 | 0.1 |  |  | 
6 | O=C(C[N+]12CCC(CC1)[C@@H](OC(=O)C1(C3=CC=CC3)CCCCCC1)C2)Nc1ccccc1 | 27 |  | 0.006 | 0.251 |  |  | 
7 | Cc1ccc(NC(=O)C[N+]23CCC(CC2)[C@@H](OC(=O)C2(C4=CC=CC4)CCCCCC2)C3)cn1 |  |  |  | 0.794 |  |  | 
8 | O=C(O[C@H]1C[N+]2(CCOCc3ccccc3)CCC1CC2)C1(C2=CC=CC2)CCCCCC1 | 120 |  | 0.03 | 0.126 | 3.98 |  | 
9 | Cc1ccc(NC(=O)C[N+]23CCC(CC2)[C@@H](OC(=O)C2(C4=CC=CC4)CCCCCC2)C3)nn1 | 16 |  | 0.1 | 0.794 |  |  | 
10 | O=C(O[C@H]1C[N+]2(Cc3csc(-c4ccccc4)n3)CCC1CC2)C1(C2=CC=CC2)CCCCCC1 | 133 |  |  | 25.1 |  |  | 
11 | O=C(C[N+]12CCC(CC1)[C@@H](OC(=O)C1(C3=CC=CC3)CCCCCC1)C2)Nc1cncnc1 | 32 |  |  | 0.631 |  |  | 
12 | O=C(C[N+]12CCC(CC1)[C@@H](OC(=O)C1(C3=CC=CC3)CCCCCC1)C2)Nc1ncns1 | 25 |  |  | 0.398 |  |  | 
13 | Cc1nccc(NC(=O)C[N+]23CCC(CC2)[C@@H](OC(=O)C2(C4=CC=CC4)CCCCCC2)C3)n1 |  |  |  | 0.398 |  |  | 
14 | O=C(C[N+]12CCC(CC1)[C@@H](OC(=O)C1(C3=CC=CC3)CCCCCC1)C2)Nc1ncco1 | 66 |  | 0.15 | 12.6 |  |  | 
15 | O=C(C[N+]12CCC(CC1)[C@@H](OC(=O)C1(C3=CC=CC3)CCCCCC1)C2)NCCNC(=O)c1cnccn1 | 74 |  |  | 3.16 |  |  | 
16 | Cc1ccc(CC[N+]23CCC(CC2)[C@@H](OC(=O)C2(C4=CC=CC4)CCCCCC2)C3)s1 | 130 |  | 0.01 | 0.0631 | 0.316 |  | 
17 | NC(=O)C[N+]12CCC(CC1)[C@@H](OC(=O)C1(C3=CC=CC3)CCCCCC1)C2 | 19 |  | 0.18 | 0.2 | 0.0794 | 11.4 | 
18 | O=C(C[N+]12CCC(CC1)[C@@H](OC(=O)C1(C3=CC=CC3)CCCCCC1)C2)Nc1cccnc1 | 40 |  | 0.04 | 0.2 |  |  | 
19 | O=C(C[N+]12CCC(CC1)[C@@H](OC(=O)C1(C3=CC=CC3)CCCCCC1)C2)Nc1cccc(C(F)(F)F)n1 |  |  | 0.004 | 2.51 |  |  | 
20 | COc1cccc(C[N+]23CCC(CC2)[C@@H](OC(=O)C2(C4=CC=CC4)CCCCCC2)C3)c1 |  |  |  | 3.16 |  |  | 
21 | Cc1ccc(CCC[N+]23CCC(CC2)[C@@H](OC(=O)C2(C4=CC=CC4)CCCCCC2)C3)c(C)n1 | 50 |  | 0.04 | 1 |  |  | 
22 | O=C(C[N+]12CCC(CC1)[C@@H](OC(=O)C1(C3=CC=CC3)CCCCCC1)C2)Nc1cncc(Cl)n1 | 51 |  | 0.015 | 0.1 | 0.501 |  | 
23 | O=C(C[N+]12CCC(CC1)[C@@H](OC(=O)C1(C3=CC=CC3)CCCCCC1)C2)Nc1nncs1 | 39 |  | 0.06 | 7.94 |  |  | 
24 | Cn1ccc(CCC[N+]23CCC(CC2)[C@@H](OC(=O)C2(C4=CC=CC4)CCCCCC2)C3)n1 | 63 |  | 0.06 | 0.501 |  |  | 
25 | C[N+]1(C)CCC(OC(=O)C2(c3ccccc3)CCCCCC2)CC1 | 20 |  | 0.27 | 0.251 |  |  | 
26 | O=C(C[N+]12CCC(CC1)[C@@H](OC(=O)C1(C3=CC=CC3)CCCCCC1)C2)Nc1cccnn1 | 70 |  | 0.1 | 0.158 | 0.0794 | 42.4 | > 10

Row | Compound | microsomal CLint [1] [µL/min/mg] | PPB [2] | fraction unbound [2] | IC50 [3] [nM] | Kb [4] [nM] | half-life [5] [h] | EC50 [6] [µg/kg]
27 | Cc1ccc(NC(=O)C[N+]23CCC(CC2)[C@@H](OC(=O)C2(C4=CC=CC4)CCCCCC2)C3)nc1 | 51 |  | 0.019 | 0.501 |  |  | 
28 | O=C(O[C@H]1C[N+]2(CCOc3ccccc3)CCC1CC2)C1(C2=CC=CC2)CCCCCC1 | 106 |  | 0.04 | 0.158 | 0.398 |  | 
29 | O=C(C[N+]12CCC(CC1)[C@@H](OC(=O)C1(C3=CC=CC3)CCCCCC1)C2)Nc1ccc(C(F)(F)F)nn1 |  |  |  | 2.51 |  |  | 
30 | O=C(C[N+]12CCC(CC1)[C@@H](OC(=O)C1(C3=CC=CC3)CCCCCC1)C2)NCCCNC(=O)c1ccccn1 | 101 |  | 0.026 | 6.31 |  |  | 
31 | O=C(O[C@H]1C[N+]2(CCCc3ccncc3)CCC1CC2)C1(c2cccs2)CCCCCC1 | 55 |  | 0.06 | 0.0501 | 0.1 |  | 
32 | O=C(C[N+]12CCC(CC1)[C@H](OC(=O)C1(C3=CC=CC3)CCCCCC1)C2)Nc1ccccn1 |  |  |  | 31.6 |  |  | 
33 | O=C(O[C@H]1C[N+]2(CCc3cccc(Cl)c3)CCC1CC2)C1(C2=CC=CC2)CCCCCC1 | 72 |  | 0.005 | < 0.0398 | 0.251 |  | 
34 | O=C(C[N+]12CCC(CC1)[C@@H](OC(=O)C1(C3=CC=CC3)CCCCCC1)C2)Nc1cccc(F)c1 | 17 |  | 0.003 | 0.126 | 3.16 |  | 
35 | O=C(C[N+]12CCC(CC1)[C@@H](OC(=O)C1(C3=CC=CC3)CCCCCC1)C2)Nc1ccc(F)cn1 |  |  | 0.024 | 0.631 |  |  | 
36 | Cc1cnc(NC(=O)C[N+]23CCC(CC2)[C@@H](OC(=O)C2(C4=CC=CC4)CCCCCC2)C3)cn1 | 27 |  | 0.04 | 0.794 |  |  | 
37 | O=C(O[C@H]1C[N+]2(CCCc3nc4ccccc4o3)CCC1CC2)C1(C2=CC=CC2)CCCCCC1 |  |  | 0.04 |  |  | 9.3 | 
38 | O=C(C[N+]12CCC(CC1)[C@@H](OC(=O)C1(C3=CC=CC3)CCCCCC1)C2)Nc1ccncn1 |  |  | 0.11 | 0.158 |  |  | 
39 | N#Cc1ccc(CC[N+]23CCC(CC2)[C@@H](OC(=O)C2(C4=CC=CC4)CCCCCC2)C3)cc1 | 49 |  |  | 3.16 |  |  | 
40 | Cc1ccnc(NC(=O)C[N+]23CCC(CC2)[C@@H](OC(=O)C2(C4=CC=CC4)CCCCCC2)C3)c1 | 30 |  | 0.018 | 0.794 |  |  | 
41 | O=C(C[N+]12CCC(CC1)[C@@H](OC(=O)C1(C3=CC=CC3)CCCCCC1)C2)Nc1ccc(C(F)(F)F)nc1 | 5 |  |  | 0.251 |  |  | 
42 | O=C(O[C@H]1C[N+]2(Cc3cc(-c4ccccc4)on3)CCC1CC2)C1(C2=CC=CC2)CCCCCC1 | 79 |  | 0.005 | 0.0794 | 3.16 | 12.1 | 
43 | O=C(C[N+]12CCC(CC1)[C@@H](OC(=O)C1(C3=CC=CC3)CCCCCC1)C2)Nc1ncccc1F | 49 |  | 0.06 | 0.251 |  |  | 
44 | O=C(O[C@H]1C[N+]2(CCc3ccccc3)CCC1CC2)C1(C2=CC=CC2)CCCCCC1 | 105 |  | 0.007 | 0.0794 | 0.316 |  | 
45 | O=C(O[C@H]1C[N+]2(Cc3ccn(-c4ccccc4)n3)CCC1CC2)C1(C2=CC=CC2)CCCCCC1 | 103 |  |  | 0.398 |  |  | 
46 | O=C(O[C@H]1C[N+]2(Cc3nc4ccccc4o3)CCC1CC2)C1(C2=CC=CC2)CCCCCC1 | 78 |  | 0.023 | 0.1 | 0.158 | 13 | > 10
47 | Cc1ccc(CCC[N+]23CCC(CC2)[C@@H](OC(=O)C2(C4=CC=CC4)CCCCCC2)C3)cn1 | 77 |  | 0.05 | 0.158 |  | 19.2 | 
48 | O=C(O[C@H]1C[N+]2(Cc3ccccc3)CCC1CC2)C1(C2=CC=CC2)CCCCCC1 | 68 |  |  | 39.8 |  |  | 
49 | Cc1cncc(NC(=O)C[N+]23CCC(CC2)[C@@H](OC(=O)C2(C4=CC=CC4)CCCCCC2)C3)n1 | 27 |  |  | 0.631 |  |  | 
50 | O=C(C[N+]12CCC(CC1)[C@@H](OC(=O)C1(C3=CC=CC3)CCCCCC1)C2)Nc1ccncc1 | 39 |  | 0.05 | 2.51 |  |  | 
51 | O=C(C[N+]12CCC(CC1)[C@@H](OC(=O)C1(C3=CC=CC3)CCCCCC1)C2)N1CCOCC1 | 15 |  |  | 100 |  |  | 
52 | Cc1cc(NC(=O)C[N+]23CCC(CC2)[C@@H](OC(=O)C2(C4=CC=CC4)CCCCCC2)C3)ncn1 | 26 |  | 0.2 | 1 |  |  | 
